Calls of active or inactive are those of the source. The rule behind the calls is not given here.
Columns and labels:
Histamine H3 receptor [1] = molecular target: T1, Histamine H3 receptor (Homo sapiens, UniProt Q9Y5N1); test: Inhibition of the forskolin-stimulated cAMP production in SK-N-MC cells expressing human Histamine H3 receptor; Not effective; format: functional, cell-based
Histamine H4 receptor [2] = molecular target: T2, Histamine H4 receptor (Homo sapiens, UniProt Q9H3N8); test: Efficacy measured for human Histamine H4 receptor relative to histamine; format: functional
T2 sequence (Q9H3N8 whole entry): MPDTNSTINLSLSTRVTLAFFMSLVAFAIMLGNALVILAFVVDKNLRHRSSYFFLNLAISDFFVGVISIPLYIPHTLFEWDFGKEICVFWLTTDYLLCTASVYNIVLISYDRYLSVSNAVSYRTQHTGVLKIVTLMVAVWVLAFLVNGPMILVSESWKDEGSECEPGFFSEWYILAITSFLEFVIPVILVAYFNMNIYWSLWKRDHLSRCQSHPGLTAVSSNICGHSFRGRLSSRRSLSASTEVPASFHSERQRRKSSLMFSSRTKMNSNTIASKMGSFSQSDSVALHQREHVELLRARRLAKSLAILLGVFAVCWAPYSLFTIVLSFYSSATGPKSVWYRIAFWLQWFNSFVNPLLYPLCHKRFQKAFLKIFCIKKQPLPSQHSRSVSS

Histamine H3 receptor [3] = molecular target: T1, Histamine H3 receptor; test: Efficacy measured for human Histamine H3 receptor relative to histamine; format: functional
Histamine H4 receptor [4] = molecular target: T2, Histamine H4 receptor; test: Inhibition of the forskolin-stimulated cAMP production in SK-N-MC cells expressing human Histamine H4 receptor; format: functional, cell-based
Histamine H4 receptor [5] = molecular target: T2, Histamine H4 receptor; test: Histamine H4 receptor competition binding using [3H]Na-methylhistamine
Histamine H3 receptor [6] = molecular target: T1, Histamine H3 receptor; test: Histamine H3 receptor competition binding using [3H]Na-methylhistamine
Histamine H3 receptor [7] = molecular target: T1, Histamine H3 receptor; test: Inhibition of the forskolin-stimulated cAMP production in SK-N-MC cells expressing human Histamine H3 receptor; format: functional, cell-based
Histamine H3 receptor [8] = molecular target: T1, Histamine H3 receptor; test: Compound was tested for H3 receptor competition binding using [3H]- Na-methylhistamine
Outline: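 Homogenates of SK-N-MC cells stably expressing human H3 receptor, in 50 mM Na2HPO4 pH 7.4, incubated 1 h at 37 °C with 1.0 nM [3H]Nα-methylhistamine with or without competitor. Filtration through GF/C filters pretreated with 0.3% polyethylenimine, three washes with ice-cold 25 mM Tris-HCl, 145 mM NaCl pH 7.4, then scintillation counting.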

T1 sequence (Q9Y5N1 whole entry): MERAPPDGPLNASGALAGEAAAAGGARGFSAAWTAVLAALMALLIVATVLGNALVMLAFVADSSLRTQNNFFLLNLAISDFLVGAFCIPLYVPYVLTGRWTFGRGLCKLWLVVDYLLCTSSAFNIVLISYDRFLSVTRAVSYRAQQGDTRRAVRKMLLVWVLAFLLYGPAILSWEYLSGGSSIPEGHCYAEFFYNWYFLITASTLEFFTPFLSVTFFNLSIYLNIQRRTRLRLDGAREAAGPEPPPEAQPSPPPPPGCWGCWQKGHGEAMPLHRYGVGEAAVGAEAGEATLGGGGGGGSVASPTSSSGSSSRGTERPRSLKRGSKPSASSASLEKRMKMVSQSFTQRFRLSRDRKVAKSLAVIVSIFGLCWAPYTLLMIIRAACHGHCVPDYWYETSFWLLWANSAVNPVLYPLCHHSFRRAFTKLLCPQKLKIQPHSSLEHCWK

## C/N=C(\NC#N)NC[C@H]1CC[C@@H](c2c[nH]cn2)O1 (single isomer, unassigned)
Histamine H3 receptor [1]
  NE: inactive
Histamine H4 receptor [2]
  Efficacy: 1.07
Histamine H3 receptor [3]
  Efficacy: < 0.1

## c1ccc(COC[C@H]2CC[C@@H](c3c[nH]cn3)O2)cc1
Histamine H4 receptor [4]
  EC50: 11.5 µM
Histamine H4 receptor [5]
  Ki: 13.5 µM
Histamine H3 receptor [6]
  Ki: 6.92 µM
Histamine H4 receptor [2]
  Efficacy: 0.82
Histamine H3 receptor [3]
  Efficacy: 0.86
Histamine H3 receptor [7]
  EC50: 9.77 µM

## c1ccc(COC[C@@H]2CC[C@H](c3c[nH]cn3)O2)cc1
Histamine H4 receptor [4]
  EC50: 0.135 µM
Histamine H4 receptor [5]
  Ki: 0.437 µM
Histamine H3 receptor [6]
  Ki: 0.331 µM
Histamine H4 receptor [2]
  Efficacy: 0.91
Histamine H3 receptor [3]
  Efficacy: 1.06
Histamine H3 receptor [7]
  EC50: 0.191 µM

## C/N=C(\NC#N)NC[C@@H]1CC[C@H](c2c[nH]cn2)O1 (single isomer, unassigned)
Histamine H4 receptor [4]
  EC50: 0.224 µM
Histamine H4 receptor [5]
  Ki: 0.224 µM
Histamine H4 receptor [2]
  Efficacy: 1.01
Histamine H3 receptor [3]
  Efficacy: 0.43

## NC[C@H]1CC[C@H](c2c[nH]cn2)O1 [IMIFURAMINE]
Histamine H4 receptor [4]
  EC50: 2 µM
Histamine H4 receptor [5]
  Ki: 0.891 µM
Histamine H3 receptor [6]
  Ki: 0.229 µM
Histamine H4 receptor [2]
  Efficacy: 0.7
Histamine H3 receptor [3]
  Efficacy: 1.04
Histamine H3 receptor [7]
  EC50: 0.0447 µM

## C/N=C(\NC#N)NC[C@H]1CC[C@H](c2c[nH]cn2)O1
Histamine H4 receptor [4]
  EC50: 0.0776 µM
Histamine H4 receptor [5]
  Ki: 0.126 µM
Histamine H3 receptor [3]
  Efficacy: 0.79

## NC[C@@H]1CC[C@@H](c2c[nH]cn2)O1
Histamine H4 receptor [4]
  EC50: 30.9 µM
Histamine H4 receptor [5]
  Ki: 12.9 µM
Histamine H3 receptor [6]
  Ki: 0.219 µM
Histamine H4 receptor [2]
  Efficacy: 0.6
Histamine H3 receptor [3]
  Efficacy: 0.91
Histamine H3 receptor [7]
  EC50: 0.105 µM

## NC[C@@H]1C=C[C@H](c2c[nH]cn2)O1 (single isomer, unassigned)
Histamine H4 receptor [4]
  EC50: 40.7 µM
Histamine H4 receptor [5]
  Ki: 21.9 µM
Histamine H3 receptor [6]
  Ki: 11.5 µM
Histamine H4 receptor [2]
  Efficacy: 0.74
Histamine H3 receptor [3]
  Efficacy: 0.93
Histamine H3 receptor [7]
  EC50: 26.9 µM

## c1ccc(COC[C@H]2CC[C@H](c3c[nH]cn3)O2)cc1
Histamine H4 receptor [4]
  EC50: 0.741 µM
Histamine H4 receptor [5]
  Ki: 1.05 µM
Histamine H3 receptor [6]
  Ki: 0.245 µM
Histamine H4 receptor [2]
  Efficacy: 0.46
Histamine H3 receptor [3]
  Efficacy: 0.97
Histamine H3 receptor [7]
  EC50: 0.0912 µM

## NC[C@H]1C=C[C@H](c2c[nH]cn2)O1
Histamine H4 receptor [4]
  EC50: 24 µM
Histamine H4 receptor [5]
  Ki: 11.7 µM
Histamine H3 receptor [6]
  Ki: 1.02 µM
Histamine H4 receptor [2]
  Efficacy: 0.76
Histamine H3 receptor [3]
  Efficacy: 1
Histamine H3 receptor [7]
  EC50: 0.269 µM

## NC[C@@H]1CC[C@H](c2c[nH]cn2)O1 (single isomer, unassigned)
Histamine H4 receptor [4]
  EC50: 5.5 µM
Histamine H4 receptor [5]
  Ki: 2.51 µM
Histamine H3 receptor [6]
  Ki: 2.04 µM
Histamine H4 receptor [2]
  Efficacy: 0.88
Histamine H3 receptor [3]
  Efficacy: 1.06
Histamine H3 receptor [7]
  EC50: 0.776 µM

## NC[C@H]1C=C[C@@H](c2c[nH]cn2)O1 (single isomer, unassigned)
Histamine H4 receptor [4]
  EC50: 75.9 µM
Histamine H4 receptor [5]
  Ki: 12 µM
Histamine H3 receptor [8]
  Ki: 20 µM
Histamine H4 receptor [2]
  Efficacy: 0.71
Histamine H3 receptor [7]
  EC50: > 100 µM

## c1ccc(COC[C@@H]2CC[C@@H](c3c[nH]cn3)O2)cc1
Histamine H4 receptor [4]
  EC50: 12.9 µM
Histamine H4 receptor [5]
  Ki: 21.4 µM
Histamine H3 receptor [8]
  Ki: 10.5 µM
Histamine H4 receptor [2]
  Efficacy: 0.49
Histamine H3 receptor [3]
  Efficacy: 0.66
Histamine H3 receptor [7]
  EC50: 9.55 µM

## NC[C@H]1CC[C@@H](c2c[nH]cn2)O1 (single isomer, unassigned)
Histamine H4 receptor [4]
  EC50: 7.59 µM
Histamine H4 receptor [5]
  Ki: 6.46 µM
Histamine H3 receptor [6]
  Ki: 1.7 µM
Histamine H4 receptor [2]
  Efficacy: 1.02
Histamine H3 receptor [3]
  Efficacy: 0.95
Histamine H3 receptor [7]
  EC50: 0.813 µM

## C/N=C(\NC#N)NC[C@@H]1CC[C@@H](c2c[nH]cn2)O1
Histamine H4 receptor [4]
  EC50: 21.4 µM
Histamine H4 receptor [5]
  Ki: 20.4 µM
Histamine H4 receptor [2]
  Efficacy: 1.06

## NC[C@@H]1C=C[C@@H](c2c[nH]cn2)O1
Histamine H4 receptor [4]
  EC50: 85.1 µM
Histamine H4 receptor [5]
  Ki: > 100 µM
Histamine H3 receptor [6]
  Ki: 2.51 µM
Histamine H4 receptor [2]
  Efficacy: 0.85
Histamine H3 receptor [3]
  Efficacy: 0.75
Histamine H3 receptor [7]
  EC50: 2.82 µM
